The values that follow come from paper PMC8792325 (Bioorganic & medicinal chemistry letters, 2021).

The subject of data set [1] is HBV replication. Nature of the data set: Anti-HBV activity, dot blot hybridization assay in AML12HBV10 cells. It counts as cell-based, Hepatitis B virus.
Data set [2] relates to HBV replication. The settings on record: human hepatoma cell line HepDES19; cited from earlier work.
Data set [3] is described as follows: Metabolic stability in mouse liver microsomes. It counts as in vitro ADME. The settings on record: Half-life T1/2, mouse liver microsomes.
The subject of data set [4] is HBV replication. The settings on record: immortalized mouse hepatocyte line AML12HBV10; cited from earlier work.
Data set [5] concerns HBV replication in HepDES19 cells. Put plainly: Mapping of the HBV replication step inhibited, in HepDES19 cells. It counts as cell-based, Hepatitis B virus. As to conditions: HepDES19, 6 days, ETV 1 μM, Bay 41–4109 2 μM; for encapsidated pgRNA / capsids: ENAN-34017 5 μM, 61 5 μM; for encapsidated pgRNA: Northern blot; for capsids: particle gel assay; for intracellular core protein level: Western blot. In a few lines:
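HepDES19 cells were kept with tetracycline to block pgRNA transcription (negative control) or without it to induce pgRNA and HBV DNA replication. From 24 h after tet removal, cells got DMSO, test compound (5 μM) or a type II CpAM reference (5 μM) for 6 days. Intracellular core protein was detected by Western blot with an antibody to Cp C-terminal 14 residues; β-actin was the loading control.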

Data set [6] can be described thus: Mouse PK study, IV and PO. On the set-up: species or system mice. The settings on record: in vivo, 3 mg/kg.
The next data set has as its system CYP enzymes. Put plainly: in vitro. It counts as in vitro ADME. As to conditions: human, 10 μM.
The test system of data set [7] is CYP enzymes (one unnamed isoform of a panel of 9). Nature of the data set: in vitro. The class given is in vitro ADME.

On to `O=C(Nc1cc(F)c(F)c(F)c1)c1cccc2c1OCCO2` [Compound 29], for which, in the data set on HBV replication [1], the “anti-HBV activity (in words)” value is reported as “submicromolar”.
Turning to `O=C1CCN(C(=O)Nc2ccc(F)c(C(F)F)c2)[C@@H]2CCCC[C@H]12` [Compound 71], the “anti-HBV activity (in words)” value in the data set on HBV replication [1] is given as “submicromolar”.
With `O=C(Nc1ccc(N2CCOCC2)c(Cl)c1)c1cccc2c1OCCO2` [Compound 17], the “anti-HBV activity (in words)” value with HBV replication [1] was “loss of anti-HBV activity”.
Regarding `O=C(Nc1ccc(F)c(Cl)c1)c1cccc2c1OCCO2` [Compound 10], the “EC50 in HepDES19” value in the data set with HBV replication [2] is “sub-micromolar”. This compound also registered a half-life in data set [3] below 10 min. In addition, in the data set with HBV replication [4], the “EC50 in AML12HBV10” value is on record as “sub-micromolar”.
`O=C(NC1CC(F)(F)C1)c1cccc2c1OCCO2` [Compound 21]: in the data set with HBV replication [1], the “anti-HBV activity (in words)” value is listed as “lost activity”.
Regarding `O=C(Nc1ccc(F)c(Cl)c1)c1cccc2nccnc12` [Compound 34], the “activity loss compared to 10” value with HBV replication [1] is above 10 fold.
As for `O=C(Nc1ccc(F)c(Cl)c1)c1cccc2c1OC(F)(F)O2` [Compound 37], the “potency increase compared to 10” value in the data set with HBV replication [1] was 2 fold.
As for `Cc1cc(NC(=O)N2CCC(=O)[C@H]3CCCC[C@H]32)ccc1F` [Compound 70], in the data set on HBV replication [1], the “anti-HBV activity (in words)” value is “submicromolar”.
In the case of `O=C(Nc1ccc(F)c(Cl)c1)c1cccc2c1OCCC2` [Compound 33], in the data set on HBV replication [1], the “activity loss compared to 10” value is on record as “about 4 fold”.
For the compound `C=C1[C@H](CO)[C@@H](O)C[C@@H]1n1cnc2c(=O)[nH]c(N)nc21.O` [Entecavir], in data set [5], the “encapsidated pgRNA” value is “accumulation of encapsidated pgRNA”, the capsids entry was “did not alter” and the “intracellular core protein level” value is given as “did not alter”.
In the case of `O=C1CCN(C(=O)Nc2cccc(Cl)c2)[C@@H]2CCCC[C@H]12` [Compound 74], the “anti-HBV activity (in words)” value with HBV replication [1] is given as “submicromolar”.
In turn, `O=C1CCN(C(=O)Nc2ccc(F)c(Cl)c2)C2CCCCC12` (stereo not drawn) [Compound 61, cis-N-(3-chloro-4-fluorophenyl)-4-oxooctahydroquinoline-1(2H)-carboxamide] yielded a clearance in data set [6] of 25.5 mL/min/kg. Moreover, in the data set with CYP enzymes, the “CYP (#/9 of isoforms, > 50% of inhibition at 10 μM)” value amounted to 1. The same compound came in with an IC50 in data set [7] below 10 µM. In data set [5], the “encapsidated pgRNA” value is given as “reduced the amounts of encapsidated pgRNA” and the capsids entry is “induced the accumulation of capsids with faster electrophoresis mobility”.
Consider `COC(=O)C1=C(C)NC(c2ncc(F)cc2F)=N[C@H]1c1ccc(F)cc1Cl` [Bay 41–4109], for which, in data set [5], the “encapsidated pgRNA” value was “prevented”, the capsids entry is “completely abolished capsid formation” and the “intracellular core protein level” value was “induced the degradation of core protein”.
For the compound `O=C(Nc1ccc(O)c(Cl)c1)c1cccc2c1OCCO2` [Compound 20], in the data set with HBV replication [1], the “anti-HBV activity (in words)” value is given as “not active”.
Consider `C[C@@H](NS(=O)(=O)c1ccc(F)c(C(=O)Nc2ccc(F)c(F)c2)c1)C1CC1` [ENAN-34017], for which, in data set [5], the “encapsidated pgRNA” value is recorded as “reduced the amounts of encapsidated pgRNA” and the capsids entry is recorded as “induced the accumulation of capsids with faster electrophoresis mobility”.

By half-life is commonly meant the time needed for the level to fall by half in the phase considered. Low readings indicate rapid decline, high ones slow decline. A word on the IC50: it is the concentration at which inhibition is half-maximal.
